Source: ChEMBL document CHEMBL2177098, “Synthesis and evaluation of novel ¹⁸F labeled 2-pyridinylbenzoxazole and 2-pyridinylbenzothiazole derivatives as ligands for positron emission tomography (PET) imaging of β-amyloid plaques” (J Med Chem, 2012)

What was measured:
Stomach = test: Drug uptake in ICR mouse stomach assessed per organ at 370 kBq/100 ul, iv at 30 mins by gamma-counting analysis; assay type: ADME, organism-based; details: in vivo, 0.5 h
How it was run: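 Male ICR mice (5 weeks, about 20 g) got 18F tracer in saline (370 KBq per 100 μL) via tail vein; n = 5 per time point, killed at 2, 10, 30, 60 min. Organs removed and γ-counted against diluted injectate; expressed as % injected dose per organ.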

Spleen = test: Drug uptake in ICR mouse spleen at 370 kBq/100 ul, iv at 60 mins by gamma-counting analysis; assay type: ADME, organism-based; details: in vivo, 1 h
How it was run: (§1)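 Male ICR mice (5 weeks, about 20 g) got 18F tracer in saline (370 KBq per 100 μL) via tail vein; n = 5 per time point, killed at 2, 10, 30, 60 min. Organs weighed and γ-counted; percent dose per gram wet tissue from comparison with diluted injectate aliquots.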

Bone [1] = test: Drug uptake in ICR mouse bone at 370 kBq/100 ul, iv at 2 mins by gamma-counting analysis; assay type: ADME, organism-based, Bone element; details: in vivo; how it was run: as §1
[2] = n-Octanol-PBS buffer partition coefficient, log D of the compound at 1.5 MBq after 3 mins at pH 7.4; assay type: physicochemical
How it was run: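 The tracer was partitioned between n-octanol and PBS by vortexing for 3 min at room temperature, then centrifuged for 5 min at 3000 rpm. Samples of the octanol (50 μL) and aqueous (500 μL) layers were counted. log D is the log of the octanol/PBS counts-per-gram ratio. The octanol layer was repartitioned until values were consistent. Measured in triplicate and repeated three times.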

Brain [3] = test: Drug uptake in wild type C57BL6 mouse brain at 19.2 MBq, iv after 30 mins by autoradiographic analysis; assay type: ADME, organism-based; details: in vivo, 0.5 h
Brain [4] = test: Drug uptake in wild type C57BL6 mouse brain at 370 KBq/100 ul after 1 hr by autoradiographic analysis; assay type: ADME, tissue-based; details: in vitro
How it was run: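 Paraffin brain sections from 12-month-old male control C57BL6 mice were deparaffinized through xylene and graded ethanol, then held in PBS (0.2 M, pH 7.4) for 30 min. They were incubated with the ¹⁸F tracer (370 KBq per 100 μL) for 1 h at room temperature. Sections were washed in 40% EtOH, rinsed with water for 1 min, dried, and exposed to a phosphor plate for 2 h. The same sections were then stained with thioflavin S.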

Blood = test: Drug uptake in ICR mouse blood at 370 kBq/100 ul, iv at 10 mins by gamma-counting analysis; assay type: ADME, organism-based; details: in vivo; how it was run: as §1
Bone [5] = test: Drug uptake in ICR mouse bone at 370 kBq/100 ul, iv at 30 mins by gamma-counting analysis; assay type: ADME, organism-based, Bone element; details: in vivo, 0.5 h; how it was run: as §1
Kidney = test: Drug uptake in ICR mouse kidney at 370 kBq/100 ul, iv at 2 mins by gamma-counting analysis; assay type: ADME, organism-based; details: in vivo; how it was run: as §1
Brain [6] = test: Ratio of drug uptake in brain at 2 mins to drug uptake in brain at 60 mins in ICR mouse at 370 KBq/100 ul, iv; assay type: ADME, organism-based; details: in vivo
How it was run: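 Normal male ICR mice (5 weeks, about 20 g) received the ¹⁸F tracer in saline (370 KBq per 100 μL) by tail-vein injection. Groups of n = 5 were killed at 2, 10, 30 and 60 min. Organs were removed, weighed and γ-counted against diluted aliquots of the injectate, giving % dose per gram. Stomach and intestine were expressed per organ. The brain ratio is 2 min/60 min uptake. Values are mean ± SD.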

[7] = Chemical stability of the compound in saline solution after 6 hrs; assay type: physicochemical; details: buffer
How it was run: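 Tracer kept in saline solution at room temperature, and stability followed during storage for up to 6 h.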

A Drug uptake (Stomach) of 3.11 %ID, a Drug uptake (Spleen) of 1.64 % ID/g and a Drug uptake (Bone [1]) of 1.18 % ID/g were found for `CNc1ccc(-c2nc3cc(OCC[18F])ccc3o2)cn1` in this work. The logD at 0.05 h [2] was 3.52, the Drug uptake (Brain [3]) was “Not Active” and the Drug uptake (Brain [4]) was “Not Active”. It also gave a Drug uptake (Blood) of 2.55 % ID/g, a Drug uptake (Bone [5]) of 2.34 % ID/g and a Drug uptake (Kidney) of 7.45 % ID/g. The Ratio (Brain [6]) was 4.66 and the Stability [7] was “Stable”.
